According to ChEMBL document CHEMBL1208790, “Exploration of a new series of CCR5 antagonists: multi-dimensional optimization of a sub-series containing N-substituted pyrazoles” (Bioorg Med Chem Lett, 2010):

Assay: Lipophilicity, log D of the compound at pH 7 by shake flask method
Format: physicochemical
Settings: buffer
In short: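 High-throughput shake-flask log D determination at pH 7.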

logD | Structure (SMILES)
1.37 | Cc1ncnc(C)c1C(=O)N1C[C@H]2CN(CC[C@H](NC(=O)C3CCCC3)c3ccccc3)C[C@H]2C1
1.89 | Cc1cc(C#N)nc(C)c1C(=O)N1C[C@H]2CN(CC[C@H](NC(=O)C3CCCC3)c3ccccc3)C[C@H]2C1
1.9 | Cc1ccnc(C)c1C(=O)N1C[C@H]2CN(CC[C@H](NC(=O)C3CCCC3)c3ccccc3)C[C@H]2C1
2.92 | Cc1nn(-c2ccccc2)c(C)c1C(=O)N1C[C@H]2CN(CC[C@H](NC(=O)C3CCCC3)c3ccccc3)C[C@H]2C1
